Source: publication PMC9942872 (Proceedings of the National Academy of Sciences of the …, 2023)

Target: T1, NaLdpA (Novosphingobium aromaticivorans, UniProt Q2G4I2)
T1 sequence (Q2G4I2 1-243): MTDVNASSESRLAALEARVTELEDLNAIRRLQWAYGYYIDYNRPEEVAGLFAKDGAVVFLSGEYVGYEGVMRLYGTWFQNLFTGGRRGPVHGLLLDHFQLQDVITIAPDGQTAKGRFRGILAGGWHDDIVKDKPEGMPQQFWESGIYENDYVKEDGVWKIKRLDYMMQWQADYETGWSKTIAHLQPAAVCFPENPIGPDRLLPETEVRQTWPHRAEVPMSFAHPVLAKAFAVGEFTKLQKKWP
Assay: spectrophotometric lignostilbene production, product inhibition
Assay type: biochemical
Method in brief: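 Recombinant polyHis-tagged enzyme expressed in E. coli, purified by chromatography and stored at −80 °C. Reactions were run in air-saturated MOPS (I = 0.1 M), pH 7.0, at 25 °C. Erythro-DGPD substrate concentration was varied, with lignostilbene added at 0, 1, 2, 4 or 10 μM.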

COc1cc(/C=C/c2ccc(O)c(OC)c2)ccc1O [lignostilbene]
Ki: 330 ± 30 nM
